Active and inactive are the calls of the source. The rule behind the calls is not given here.
Legend:
[1] = target: T1, ATP-dependent translocase ABCB1 (Homo sapiens, UniProt P08183); assay: Inhibition of P-gp-mediated paclitaxel-resistance in P-glycoprotein-expressing human LCC-6 cells assessed as fold decrease in paclitaxel IC50 for cytotoxic activity at 1 uM after 5 days by MTS assay relative to control; type: cell-based; settings: lcc-6, 120 h
Procedure, shortened: (§1)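 ABCB1-transfected LCC6MDR cells (6000 per well) given serial paclitaxel, doxorubicin or vincristine with or without 1 μM modulator for 5 days at 37 °C. MTS/PMS added for 2 h, absorbance 490 nm. IC50 from dose-response curves. RF = IC50 without modulator / IC50 with modulator; mean ± SEM.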

[2] = Cytotoxicity against multidrug-resistant human LCC-6 cells after 3 days by MTS assay; type: cell-based; settings: LCC-6, 72 h
L929 = assay: Cytotoxicity against mouse L929 cells after 3 days by MTS assay; type: cell-based; settings: L929, 72 h
[3] = Cytotoxicity against wild type human LCC-6 cells after 3 days by MTS assay; type: cell-based; settings: LCC-6, 72 h
[4] = target: T1, ATP-dependent translocase ABCB1; assay: Inhibition of P-gp-mediated paclitaxel-resistance in P-glycoprotein-expressing human LCC-6 cells assessed as fractional inhibitory concentration index at 0.5 uM after 5 days by MTS assay in presence of 1-(3,4,5-Trimethoxybenzyl)-3,4-bis(3,4-dimethoxyphenyl)-1H-pyrrole-2,5-dione; type: cell-based; settings: lcc-6, 120 h
Procedure, shortened: (§2)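 LCC6MDR cells (6000 per well) given two modulators at 0.5 μM each, with serial paclitaxel, doxorubicin or vincristine, for 5 days at 37 °C. IC50 by MTS absorbance at 490 nm. FIC values come from IC50 relative to each modulator alone at 1 μM, and FICI is the sum (modified Chou–Talalay). Synergy: FICI ≤0.5; additive: 0.5–4; antagonism: >4.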

[5] = target: T1, ATP-dependent translocase ABCB1; assay: Inhibition of P-gp-mediated doxorubicin-resistance in P-glycoprotein-expressing human LCC-6 cells assessed as fold decrease in doxorubicin IC50 for cytotoxic activity at 1 uM after 5 days by MTS assay; type: cell-based; settings: lcc-6, 120 h; procedure, shortened: as §1
[6] = target: T1, ATP-dependent translocase ABCB1; assay: Inhibition of P-gp-mediated vincristine-resistance in P-glycoprotein-expressing human LCC-6 cells assessed as fold decrease in vincristine IC50 for cytotoxic activity at 1 uM after 5 days by MTS assay; type: cell-based; settings: lcc-6, 120 h; procedure, shortened: as §1
[7] = target: T1, ATP-dependent translocase ABCB1; assay: Inhibition of P-gp-mediated doxorubicin-resistance in P-glycoprotein-expressing human LCC-6 cells assessed as fractional inhibitory concentration index at 0.5 uM after 5 days by MTS assay in presence of 1-(3,4,5-Trimethoxybenzyl)-3,4-bis(3,4-dimethoxyphenyl)-1H-pyrrole-2,5-dion; type: cell-based; settings: lcc-6, 120 h; procedure, shortened: as §2
[8] = target: T1, ATP-dependent translocase ABCB1; assay: Inhibition of P-gp-mediated vincristine-resistance in P-glycoprotein-expressing human LCC-6 cells assessed as fractional inhibitory concentration index at 0.5 uM after 5 days by MTS assay in presence of 1-(3,4,5-Trimethoxybenzyl)-3,4-bis(3,4-dimethoxyphenyl)-1H-pyrrole-2,5-dione; type: cell-based; settings: lcc-6, 120 h; procedure, shortened: as §2
LCC-6 = assay: Increase in doxorubicin concentration in wild type human LCC-6 cells at 3 uM after 150 mins by spectrofluorimetry; type: functional, cell-based
Procedure, shortened: (§3)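 Cells (1 × 10⁶ LCC6 or LCC6MDR) incubated with 20 μM doxorubicin plus modulator for 150 min at 37 °C; 0.4% DMSO as negative control. Cells washed in cold PBS pH 7.4 and lysed in 0.75 M HCl/0.2% Triton X-100 in isopropanol. Supernatant doxorubicin fluorescence read at ex 460/em 610 nm. Duplicate, repeated twice; mean ± SEM.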

[9] = target: T1, ATP-dependent translocase ABCB1; assay: Inhibition of P-gp-mediated doxorubicin-resistance in P-glycoprotein-expressing human LCC-6 cells assessed as increase in intracellular doxorubicin accumulation at 3 uM after 150 mins by spectrofluorimetry relative to control; type: cell-based; settings: lcc-6, 2.5 h; procedure, shortened: as §3
[10] = target: T1, ATP-dependent translocase ABCB1; assay: Inhibition of P-gp-mediated doxorubicin-resistance in P-glycoprotein-expressing human LCC-6 cells assessed as increase in intracellular doxorubicin accumulation at 0.25 to 3 uM after 150 mins by spectrofluorimetry; type: cell-based; settings: lcc-6, 2.5 h; procedure, shortened: as §3
[11] = target: T1, ATP-dependent translocase ABCB1; assay: Inhibition of P-gp-mediated doxorubicin-resistance in P-glycoprotein-expressing human LCC-6 cells assessed as increase in intracellular doxorubicin accumulation at 8 to 16 uM after 150 mins by spectrofluorimetry; type: cell-based; settings: lcc-6, 2.5 h; procedure, shortened: as §3
[12] = Noncompetitive inhibition of P-gp-mediated doxorubicin transport in multidrug-resistant human LCC-6 cells after 150 mins by dixon plot analysis; type: cell-based
Procedure, shortened: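 LCC6MDR cells (1 × 10⁶) incubated with doxorubicin at 1.5, 4.4, 13.3 or 40 μM and modulator at 0, 0.5, 1 or 2 μM for 150 min at 37 °C. Lysis and fluorescence done as in the accumulation assay. Ki taken from a Dixon plot of reciprocal retention rate vs modulator concentration. Slope replot vs 1/[doxorubicin] used to assign mechanism. Two to four experiments.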

[13] = target: T1, ATP-dependent translocase ABCB1; assay: Inhibition of P-gp-mediated paclitaxel-resistance in P-glycoprotein-expressing human LCC-6 cells assessed as fractional inhibitory concentration index at 0.5 uM after 5 days by fraction affected plot assay in presence of 1-(3,4,5-Trimethoxybenzyl)-3,4-bis(3,4-dimethoxyphenyl)-1H-pyrrole-2,5-dione; type: cell-based; settings: lcc-6, 120 h

T1 sequence (P08183 whole entry): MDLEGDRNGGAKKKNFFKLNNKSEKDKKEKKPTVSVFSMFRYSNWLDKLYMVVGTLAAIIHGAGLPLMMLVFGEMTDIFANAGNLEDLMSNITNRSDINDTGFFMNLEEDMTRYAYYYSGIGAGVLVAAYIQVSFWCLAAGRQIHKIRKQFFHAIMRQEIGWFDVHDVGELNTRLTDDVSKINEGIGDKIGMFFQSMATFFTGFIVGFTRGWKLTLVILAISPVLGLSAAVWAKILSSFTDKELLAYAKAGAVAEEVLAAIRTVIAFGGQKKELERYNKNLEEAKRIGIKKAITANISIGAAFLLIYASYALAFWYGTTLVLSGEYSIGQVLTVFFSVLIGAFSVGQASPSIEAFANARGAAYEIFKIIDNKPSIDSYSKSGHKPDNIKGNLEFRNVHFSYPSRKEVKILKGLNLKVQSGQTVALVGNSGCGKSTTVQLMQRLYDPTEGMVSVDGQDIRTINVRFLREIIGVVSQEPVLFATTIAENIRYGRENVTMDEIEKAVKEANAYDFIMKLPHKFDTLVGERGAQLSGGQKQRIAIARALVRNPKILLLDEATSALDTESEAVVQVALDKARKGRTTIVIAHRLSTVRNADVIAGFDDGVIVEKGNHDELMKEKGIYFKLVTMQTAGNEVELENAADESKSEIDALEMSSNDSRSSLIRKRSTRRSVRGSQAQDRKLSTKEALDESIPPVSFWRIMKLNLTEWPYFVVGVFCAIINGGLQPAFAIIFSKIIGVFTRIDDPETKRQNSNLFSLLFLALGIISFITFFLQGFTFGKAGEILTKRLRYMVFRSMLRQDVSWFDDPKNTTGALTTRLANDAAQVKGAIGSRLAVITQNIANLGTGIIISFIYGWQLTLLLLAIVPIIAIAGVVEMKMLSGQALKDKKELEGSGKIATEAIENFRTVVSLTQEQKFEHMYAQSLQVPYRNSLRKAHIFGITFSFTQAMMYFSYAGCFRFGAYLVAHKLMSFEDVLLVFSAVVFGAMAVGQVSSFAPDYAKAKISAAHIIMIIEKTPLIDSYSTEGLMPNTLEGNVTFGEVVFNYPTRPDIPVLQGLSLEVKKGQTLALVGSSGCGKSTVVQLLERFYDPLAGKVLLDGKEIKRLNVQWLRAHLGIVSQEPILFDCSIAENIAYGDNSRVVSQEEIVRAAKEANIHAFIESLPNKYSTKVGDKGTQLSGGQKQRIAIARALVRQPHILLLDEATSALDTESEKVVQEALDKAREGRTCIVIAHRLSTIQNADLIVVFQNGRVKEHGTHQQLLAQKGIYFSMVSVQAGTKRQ

COc1ccc(C2=C(c3ccc(OC)c(OC)c3)C(=O)N(CC(=O)c3ccccc3)C2=O)cc1OC
fold change (FC) [1]: 3.9
IC50 [2]: > 100 µM
IC50 (L929): > 100 µM

COc1ccc(C(=O)CN2C(=O)C(c3ccc(OC)c(OC)c3)=C(c3ccc(OC)c(OC)c3)C2=O)cc1
fold change (FC) [1]: 9.9
IC50 [3]: > 100 µM
IC50 [2]: 90 µM
IC50 (L929): > 100 µM
fractional inhibitory concentration index (FICI) [4]: 0.42
fold change (FC) [5]: 5.2
fold change (FC) [6]: 9.3
fractional inhibitory concentration index (FICI) [7]: 1.26
fractional inhibitory concentration index (FICI) [8]: 0.89
Activity (LCC-6): inactive
fold change (FC) [9]: 2.1
Activity [10]: Active
Activity [11]: Not Active
Ki [12]: 5.4 µM
fractional inhibitory concentration index (FICI) [13]: 0.42

COc1ccc(C2=C(c3ccc(OC)c(OC)c3)C(=O)N(Cc3ccccc3)C2=O)cc1OC
fold change (FC) [1]: 7.9

COc1ccc(C2=C(c3ccc(OC)c(OC)c3)C(=O)N(CCO)C2=O)cc1OC
fold change (FC) [1]: 1.8
IC50 [2]: 84 µM
IC50 (L929): > 100 µM

COc1ccc(C2=C(c3ccc(OC)c(OC)c3)C(=O)N(CN3C(=O)C(c4ccc(OC)c(OC)c4)=C(c4ccc(OC)c(OC)c4)C3=O)C2=O)cc1OC
fold change (FC) [1]: 8
IC50 [3]: > 100 µM
IC50 [2]: > 100 µM
IC50 (L929): > 100 µM

COc1ccc(C2=C(c3ccc(OC)c(OC)c3)C(=O)N(CCCN3C(=O)C(c4ccc(OC)c(OC)c4)=C(c4ccc(OC)c(OC)c4)C3=O)C2=O)cc1OC
fold change (FC) [1]: 5.2
IC50 [3]: > 100 µM
IC50 [2]: > 100 µM
IC50 (L929): > 100 µM

C/C=C/C[C@@H](C)C(=O)[C@H]1C(=O)N[C@@H](C(C)C)C(=O)N(C)CC(=O)N(C)[C@@H](CC(C)C)C(=O)N[C@@H](C(C)C)C(=O)N(C)[C@@H](CC(C)C)C(=O)N[C@@H](C)C(=O)N[C@H](C)C(=O)N(C)[C@@H](CC(C)C)C(=O)N(C)[C@@H](CC(C)C)C(=O)N(C)[C@@H](C(C)C)C(=O)N1C [VALSPODAR]
fold change (FC) [1]: 101.8

COc1ccc(C2=C(c3ccc(OC)c(OC)c3)C(=O)N(CCc3ccccc3)C2=O)cc1OC
fold change (FC) [1]: 3.6
IC50 [2]: > 100 µM
IC50 (L929): > 100 µM

COc1ccc(C2=C(c3ccc(OC)c(OC)c3)C(=O)N(CCCc3cc(OC)c(OC)c(OC)c3)C2=O)cc1OC
fold change (FC) [1]: 4.7
IC50 [3]: > 100 µM
IC50 [2]: > 100 µM
IC50 (L929): > 100 µM

COc1ccc(C2=C(c3ccc(OC)c(OC)c3)C(=S)N(CCc3cc(OC)c(OC)c(OC)c3)C2=O)cc1OC
fold change (FC) [1]: 2.8

COc1ccc(C2=C(c3ccc(OC)c(OC)c3)C(=O)N(Cc3cc(OC)c(OC)c(OC)c3)C2=O)cc1OC
fold change (FC) [1]: 18.2
IC50 [3]: > 100 µM
IC50 [2]: > 100 µM
IC50 (L929): > 100 µM
fold change (FC) [5]: 9.5
fold change (FC) [6]: 14.6
Activity (LCC-6): inactive
fold change (FC) [9]: 3
Activity [10]: Active
Activity [11]: Not Active
Ki [12]: 5.5 µM

COc1ccc(C2=C(c3ccc(OC)c(OC)c3)C(=O)N(C/C=C/c3cc(OC)c(OC)c(OC)c3)C2=O)cc1OC
fold change (FC) [1]: 6.2
IC50 [3]: > 100 µM
IC50 [2]: > 100 µM
IC50 (L929): > 100 µM

COc1ccc(CN2C(=O)C(c3ccc(OC)c(OC)c3)=C(c3ccc(OC)c(OC)c3)C2=O)cc1OC
fold change (FC) [1]: 12.4
IC50 [3]: > 100 µM
IC50 [2]: > 100 µM
IC50 (L929): > 100 µM
fractional inhibitory concentration index (FICI) [4]: 2.21
fractional inhibitory concentration index (FICI) [13]: 2.21

COc1ccc(C(=O)CN2C(=O)C(c3ccc(OC)c(OC)c3)=C(c3ccc(OC)c(OC)c3)C2=O)cc1OC
fold change (FC) [1]: 8.2
IC50 [3]: > 100 µM
IC50 [2]: > 100 µM
IC50 (L929): > 100 µM
fractional inhibitory concentration index (FICI) [4]: 2.05
fractional inhibitory concentration index (FICI) [13]: 2.05

COc1ccc(-c2cn(Cc3cc(OC)c(OC)c(OC)c3)c(OCc3cc(OC)c(OC)c(OC)c3)c2-c2ccc(OC)c(OC)c2)cc1OC
fold change (FC) [1]: 1.6
IC50 [3]: > 100 µM
IC50 [2]: > 100 µM
IC50 (L929): > 100 µM

COc1ccc(C2=C(c3ccc(OC)c(OC)c3)C(=O)N(CCc3cc(OC)c(OC)c(OC)c3)C2=O)cc1OC
fold change (FC) [1]: 4.5
IC50 [3]: > 100 µM
IC50 [2]: > 100 µM
IC50 (L929): > 100 µM

COc1ccc(CN2C(=O)C(c3ccc(OC)c(OC)c3)=C(c3ccc(OC)c(OC)c3)C2=O)cc1
fold change (FC) [1]: 9.3
IC50 [3]: > 100 µM
IC50 [2]: > 100 µM
IC50 (L929): > 100 µM

COc1ccc(C2=C(c3ccc(OC)c(OC)c3)C(=O)N(CCN3C(=O)C(c4ccc(OC)c(OC)c4)=C(c4ccc(OC)c(OC)c4)C3=O)C2=O)cc1OC
fold change (FC) [1]: 1.4
IC50 [2]: > 100 µM
IC50 (L929): > 100 µM

COc1ccc(CCN2C(=O)C(c3ccc(OC)c(OC)c3)=C(c3ccc(OC)c(OC)c3)C2=O)cc1OC
fold change (FC) [1]: 6.9
IC50 [3]: > 100 µM
IC50 [2]: > 100 µM
IC50 (L929): > 100 µM

COc1ccc(CCN2C(=O)C(c3ccc(OC)c(OC)c3)=C(c3ccc(OC)c(OC)c3)C2=O)cc1
fold change (FC) [1]: 10.7
IC50 [3]: 32.5 µM
IC50 [2]: 18 µM
IC50 (L929): 21.6 µM
fractional inhibitory concentration index (FICI) [4]: 1.61
fractional inhibitory concentration index (FICI) [13]: 1.61

COc1ccc(C2=C(c3ccc(OC)c(OC)c3)C(=S)N(Cc3ccccc3)C2=O)cc1OC
fold change (FC) [1]: 3.4
IC50 [2]: > 100 µM
IC50 (L929): > 100 µM
